Screens deposited in PubChem by several laboratories.
RGS4 block: inhibitors of human RGS4. P49798. HEK293 M3R/RGS4 inducible, Fluo-4 calcium flux; hits give high values; triggered by carbachol at its EC20. B-score at 10 µM. actives 0.45% (n = 310,000). AID 463165;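 active = B-score, a plate-corrected calcium signal, over three deviations above library mean, with baseline fluorescence within five deviations of library mean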;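 also: RGS4 expression induced by doxycycline in cells with stable M3 receptor; B-score is computed from the integrated fluorescence ratio over baseline after carbachol; higher B-score means a larger calcium signal and so more RGS4 inhibition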
MrgX1 ag: activates human MrgX1 receptor signaling; B-score at 10 µM; actives 0.44% (n = 310,000); MrgX1-HEK293 cells, Fluo-4 calcium fluorescence, agonist mode; hits give high values;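 active = calcium response B-score plate-corrected fluorescence ratio at least 3 library SD, with starting fluorescence B-score inside 5 SD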
Target sequence (Q96LB2 whole entry, looked up): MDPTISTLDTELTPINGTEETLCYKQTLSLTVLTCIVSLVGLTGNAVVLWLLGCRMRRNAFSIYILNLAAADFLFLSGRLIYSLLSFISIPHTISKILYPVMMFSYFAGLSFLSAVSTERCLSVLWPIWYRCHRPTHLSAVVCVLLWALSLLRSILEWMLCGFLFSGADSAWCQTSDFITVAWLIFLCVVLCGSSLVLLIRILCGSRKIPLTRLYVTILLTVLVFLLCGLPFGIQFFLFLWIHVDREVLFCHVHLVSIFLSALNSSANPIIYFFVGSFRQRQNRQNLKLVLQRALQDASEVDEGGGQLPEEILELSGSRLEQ
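Assay system: MrgX1-expressing HEK293 cells / Amount: fifteen thousand cells per well / Doses: test compound in the initial addition of three / Timing: cells plated overnight, dye loaded 0.5 h 37 °C, 0.5 h room temperature / Technique: kinetic calcium dye fluorescence, Fluo-4 NW / Control set: positive and negative controls per plate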
Lipid droplet: hepatic lipid droplet formation modulation; AML12 mouse hepatocytes, oleate lipid droplets, BODIPY imaging; inhibition, % at 6.5 µM; actives 0.4% (n = 240,000); AID 1656;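 active = lipid droplet intensity inhibited by at least 50%, with more than 500 cells counted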
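Test system: AML12 hepatocytes (mouse); reagent: oleate loading, 100 µM; dosing: one dose, 6.5 µM compound; incubation: overnight exposure; signal: fluorescence imaging, 20x objective, two fields per well; read-out basis: % inhibition of corrected integrated BODIPY droplet signal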
RGS4 pot: potentiators or activators of RGS4; HEK293 M3R/inducible RGS4, carbachol calcium flux Fluo4; hits give low values; B-score at 10 µM; actives 0.92% (n = 310,000); AID 463111;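 active = B-score of the integrated calcium signal more than 4 SD below the library mean, with starting fluorescence not abnormally high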;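 also: negative B-score means reduced calcium response which marks RGS4 activation or potentiation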
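Test system: HEK293 cells with stable M3R and inducible RGS4; also added: carbachol at ECmax as muscarinic agonist stimulus; schedule: dye loading 30 min 37 °C, buffer rest 30 min RT; technique: kinetic calcium fluorescence imaging with Fluo4-AM dye, 2 µM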
MrgX1 antag: human MrgX1 receptor antagonism, primary screen | B-score at 10 µM | actives 1.3% (n = 310,000) | MRGX1-HEK293 calcium flux, Fluo-4, BAM8-22 antagonism; hits give low values;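 active = calcium-response B-score plate-corrected more than 3 library SD below zero, starting fluorescence within 5 deviations, no agonist response on first addition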;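 also: peak minus trough fluorescence over baseline after final BAM8-22 challenge near maximal dose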
MrgX1 PAM: allosterically activates human MrgX1 receptor signaling; MrgX1-HEK293, Fluo-4 calcium flux, FDSS; hits give high values; B-score at 10 µM; actives 0.63% (n = 310,000); Q96LB2;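 active = plate-corrected calcium response at least 3 library SD above typical, normal starting fluorescence, not activating the receptor alone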;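 also: compound read alongside a low EC10 to EC30 dose of BAM8-22 agonist; peak minus trough fluorescence over baseline measured at the second addition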
A number is an active result; n = inactive; x = no result given. Sampled rows, rich in hits. Any-hit rate of the full collection: about 3.8%.

SMILES | RGS4 block | MrgX1 ag | Lipid droplet | RGS4 pot | MrgX1 antag | MrgX1 PAM
CCOc1ccc(NC(=S)N2CCN(S(C)(=O)=O)CC2)cc1 | n | n | n | n | n | n
COc1ccc(/C=C/C(=O)c2ccc3ccccc3c2O)cc1CN1CCOCC1 | n | n | n | n | -4.7 | n
Cn1nc(-c2ccc(C(=O)NC3CCCCC3)cc2)c2ccccc2c1=O | n | n | n | n | n | 9.5
CC1=C/C(=C\C=C(C#N)C#N)N(C)c2ccccc21 | n | n | n | n | -5.7 | n
Clc1nssc1=Nc1ccccc1 | x | x | n | x | x | x
COc1ccc(C(=O)COC(=O)c2cc(S(=O)(=O)N3CCCCC3)ccc2N2CCOCC2)c(OC)c1 | n | n | x | n | n | n
Cc1cccc(CSC(Nc2ccc(F)cc2)=C(C#N)C#N)c1 | n | n | n | n | -6.6 | n
O=C(CS(=O)c1ccc(F)cc1)N1CCOCC1 (configuration not stated) | n | n | x | n | n | n
O=C(Nc1ccc(C(F)(F)F)cc1)C1CCN(c2cnccn2)CC1 | n | n | n | n | n | n
O=C(O)c1nn2cc(CCO)cnc2c1Cl | n | n | n | n | n | n
CCc1nc(Nc2ccc(F)cc2)c2oc3ccccc3c2n1 | n | n | n | n | n | n
COc1cc(N=c2ssnc2Cl)cc(OC)c1OC | n | 32.5 | x | n | n | n
CCn1cc(C(=O)O)c(=O)c2cc(F)c(N/N=C/c3ccccc3[N+](=O)[O-])cc21 | n | n | n | -9.4 | n | n
N#C/C(=C\c1ccc(C#N)cc1)C(=O)N1CCCC1 | 5.14 | n | n | n | n | n
COc1cc(NC(=O)c2cc3ccccc3cc2O)c(OC)cc1Cl | n | n | n | n | n | n
CN(C)c1cc[n+](CC(=O)Nc2ccc(Oc3ccccc3)cc2)cc1 | n | n | n | -9.1 | n | n
Cc1cc(C(=O)O)ccc1-c1ccc(/C=C2\SC(=O)N(CC(=O)Nc3ccc4c(c3)OCO4)C2=O)o1 | n | n | n | n | n | n
Cc1ccc(C(C)C)c(OCC(=O)NCC(c2cccs2)N2CCOCC2)c1 (configuration not stated) | n | 28 | x | n | n | n
Cc1ccc(-n2nc(C)c3c(C)c(CCC(=O)Nc4ccc(CN5CCCC5)cc4)c(C)nc32)cc1 | n | n | n | -7.1 | n | n
CCN(CC)CCNc1nc2c(c(=O)[nH]c(=O)n2C)n1CC(O)COc1ccc(Cl)cc1Cl (configuration not stated) | n | n | x | n | n | n
COC(=O)Nc1ccc2c(c1)N(C(=O)CCCl)c1ccccc1S2 | n | n | x | n | n | n
COc1ccc(OC)c(NC(=O)CSc2nncc(=O)n2N)c1 | n | n | n | n | n | n
CCOc1ccccc1/C=C(/NC(=O)c1ccccc1)C(=O)NCC(=O)O | n | n | 52 | n | n | n
N=C1/C(=C/c2ccc(OC(=O)c3ccco3)cc2)C(=O)N=C2SC=CN12 | n | n | n | n | n | 12
CCC[C@H]1COCCS(=O)(=O)N1Cc1ccccc1F | n | n | n | n | n | n
Nc1ncc2c(n1)-c1ccoc1CC2 | n | n | n | n | n | n
Cc1cc(-n2cccn2)ccc1CN1CCN(CC(C)C)C(CCO)C1 (configuration not stated) | n | n | n | -7.3 | n | n
Cc1ccc(-c2csc(N/N=C/C=C/c3ccccc3)n2)cc1 | n | n | x | n | -5.4 | n
CCS(=O)(=O)C1=NN2C(=N)/C(=C\c3ccc(OC(=O)c4ccco4)c(Br)c3)C(=O)N=C2S1 | n | 73 | n | n | n | n
O=S(=O)(c1ccc(N2CCC(c3ccc(Cl)cc3)=N2)cc1)N(CCO)CCO | n | n | n | n | n | n
